# From ChEMBL document CHEMBL5058577, “EUbOPEN Chemogenomics Library 2 (Multiplex)” (2022)
# Test system: U2OS
# Assay: Multiplex assay against U2OS
# Assay type: toxicity, cell-based
# Details: human
# How it was run: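 At seeding, live cells were stained with Hoechst33342, BioTracker Green Microtubule Cytoskeleton Dye, MitoTracker Red and Annexin V Alexa Fluor 680. After compound addition they were imaged on a CQ1 microscope at 37°C and 5% CO2, and CellPathfinder machine-learning gating sorted them into Hoechst high-intensity objects or normal cells, with normal cells further split into healthy, pyknosed or fragmented nuclei and pyknosed cells into mitotic or apoptotic. Tubulin, mitochondrial-mass and membrane-permeability phenotypes are given as per cents of cells with healthy nuclei.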
# [1] = 12 h, 1 µM, compound concentration 1 uM, replicate 1
# [2] = 12 h, 1 µM, compound concentration 1 uM, replicate 2
# [3] = 12 h, 10 µM, compound concentration 10 uM, replicate 1
# [4] = 12 h, 10 µM, compound concentration 10 uM, replicate 2
# [5] = 24 h, 1 µM, compound concentration 1 uM, replicate 1
# [6] = 24 h, 1 µM, compound concentration 1 uM, replicate 2
# [7] = 24 h, 10 µM, compound concentration 10 uM, replicate 1
# [8] = 24 h, 10 µM, compound concentration 10 uM, replicate 2
# [9] = 48 h, 1 µM, compound concentration 1 uM, replicate 1
# [10] = 48 h, 1 µM, compound concentration 1 uM, replicate 2
# [11] = 48 h, 10 µM, compound concentration 10 uM, replicate 1
# [12] = 48 h, 10 µM, compound concentration 10 uM, replicate 2
compound,measurement,setting,value
CN1C[C@H](C(=O)N[C@]2(C)O[C@@]3(O)[C@@H]4CCCN4C(=O)[C@H](Cc4ccccc4)N3C2=O)C[C@@H]2c3cccc4[nH]cc(c34)C[C@H]21.CS(=O)(=O)O [DIHYDROERGOTAMINE MESYLATE],Population Apoptotic (%),[1],82%
same,Population Fragmented Nuclei (%),[1],24%
same,Population Healthy Nuclei (%),[1],65%
same,Population Hoechst High Intensity Objects (%),[1],1%
same,Population Membrane Permeable-Phenotype (%),[1],6%
same,Population Mitochondria Different-Phenotype (%),[1],2%
same,Population Mitotic Cells (%),[1],17%
same,Population Normal (%),[1],98%
same,Population Pyknosed Nuclei (%),[1],10%
same,Population Tubulin-Different-Phenotype (%),[1],2%
same,Total Cell Count,[1],233
same,Population Apoptotic (%),[2],84%
same,Population Fragmented Nuclei (%),[2],23%
same,Population Healthy Nuclei (%),[2],63%
same,Population Membrane Permeable-Phenotype (%),[2],14%
same,Population Mitochondria Different-Phenotype (%),[2],1%
same,Population Mitotic Cells (%),[2],15%
same,Population Pyknosed Nuclei (%),[2],13%
same,Population Tubulin-Different-Phenotype (%),[2],7%
same,Total Cell Count,[2],101
same,Population Apoptotic (%),[3],71%
same,Population Fragmented Nuclei (%),[3],19%
same,Population Healthy Nuclei (%),[3],73%
same,Population Hoechst High Intensity Objects (%),[3],2%
same,Population Membrane Permeable-Phenotype (%),[3],5%
same,Population Mitochondria Different-Phenotype (%),[3],1%
same,Population Mitotic Cells (%),[3],28%
same,Population Normal (%),[3],97%
same,Population Pyknosed Nuclei (%),[3],7%
same,Population Tubulin-Different-Phenotype (%),[3],3%
same,Total Cell Count,[3],298
same,Population Apoptotic (%),[4],100%
same,Population Healthy Nuclei (%),[4],77%
same,Population Hoechst High Intensity Objects (%),[4],1%
same,Population Mitochondria Different-Phenotype (%),[4],0%
same,Population Mitotic Cells (%),[4],0%
same,Population Normal (%),[4],98%
same,Population Pyknosed Nuclei (%),[4],2%
same,Population Tubulin-Different-Phenotype (%),[4],0%
same,Total Cell Count,[4],144
same,Population Apoptotic (%),[5],89%
same,Population Fragmented Nuclei (%),[5],23%
same,Population Healthy Nuclei (%),[5],67%
same,Population Hoechst High Intensity Objects (%),[5],0%
same,Population Membrane Permeable-Phenotype (%),[5],2%
same,Population Mitochondria Different-Phenotype (%),[5],0%
same,Population Mitotic Cells (%),[5],10%
same,Population Normal (%),[5],99%
same,Population Pyknosed Nuclei (%),[5],9%
same,Population Tubulin-Different-Phenotype (%),[5],2%
same,Total Cell Count,[5],307
same,Population Apoptotic (%),[6],100%
same,Population Fragmented Nuclei (%),[6],21%
same,Population Healthy Nuclei (%),[6],65%
same,Population Hoechst High Intensity Objects (%),[6],1%
same,Population Membrane Permeable-Phenotype (%),[6],8%
same,Population Mitochondria Different-Phenotype (%),[6],2%
same,Population Mitotic Cells (%),[6],0%
same,Population Normal (%),[6],98%
same,Population Pyknosed Nuclei (%),[6],13%
same,Population Tubulin-Different-Phenotype (%),[6],4%
same,Total Cell Count,[6],132
same,Population Apoptotic (%),[7],88%
same,Population Fragmented Nuclei (%),[7],18%
same,Population Healthy Nuclei (%),[7],73%
same,Population Hoechst High Intensity Objects (%),[7],1%
same,Population Membrane Permeable-Phenotype (%),[7],4%
same,Population Mitochondria Different-Phenotype (%),[7],2%
same,Population Mitotic Cells (%),[7],11%
same,Population Normal (%),[7],98%
same,Population Pyknosed Nuclei (%),[7],8%
same,Population Tubulin-Different-Phenotype (%),[7],2%
same,Total Cell Count,[7],337
same,Population Apoptotic (%),[8],92%
same,Population Fragmented Nuclei (%),[8],16%
same,Population Healthy Nuclei (%),[8],75%
same,Population Mitotic Cells (%),[8],7%
same,Population Tubulin-Different-Phenotype (%),[8],1%
same,Total Cell Count,[8],163
same,Population Apoptotic (%),[9],80%
same,Population Fragmented Nuclei (%),[9],14%
same,Population Healthy Nuclei (%),[9],78%
same,Population Hoechst High Intensity Objects (%),[9],2%
same,Population Membrane Permeable-Phenotype (%),[9],2%
same,Population Mitochondria Different-Phenotype (%),[9],2%
same,Population Mitotic Cells (%),[9],19%
same,Population Normal (%),[9],97%
same,Population Pyknosed Nuclei (%),[9],7%
same,Population Tubulin-Different-Phenotype (%),[9],1%
same,Total Cell Count,[9],427
same,Population Apoptotic (%),[10],90%
same,Population Fragmented Nuclei (%),[10],11%
same,Population Healthy Nuclei (%),[10],76%
same,Population Hoechst High Intensity Objects (%),[10],1%
same,Population Membrane Permeable-Phenotype (%),[10],6%
same,Population Mitotic Cells (%),[10],10%
same,Population Normal (%),[10],98%
same,Population Pyknosed Nuclei (%),[10],11%
same,Population Tubulin-Different-Phenotype (%),[10],4%
same,Total Cell Count,[10],173
same,Population Apoptotic (%),[11],95%
same,Population Fragmented Nuclei (%),[11],14%
same,Population Healthy Nuclei (%),[11],75%
same,Population Hoechst High Intensity Objects (%),[11],3%
same,Population Membrane Permeable-Phenotype (%),[11],7%
same,Population Mitochondria Different-Phenotype (%),[11],3%
same,Population Mitotic Cells (%),[11],4%
same,Population Normal (%),[11],96%
same,Population Pyknosed Nuclei (%),[11],9%
same,Population Tubulin-Different-Phenotype (%),[11],3%
same,Total Cell Count,[11],452
same,Population Apoptotic (%),[12],100%
same,Population Fragmented Nuclei (%),[12],19%
same,Population Healthy Nuclei (%),[12],72%
same,Population Membrane Permeable-Phenotype (%),[12],3%
same,Population Mitochondria Different-Phenotype (%),[12],1%
same,Population Mitotic Cells (%),[12],0%
same,Population Pyknosed Nuclei (%),[12],8%
same,Population Tubulin-Different-Phenotype (%),[12],2%
same,Total Cell Count,[12],217
